Where a chain is given by its changes, count along the chain named.
What was measured:
P. falciparum, 3D7 line = assay: P. falciparum inhibition assay; assay type: cell-based; details: synchronized P. falciparum trophozoites (3D7 line)
Method in brief: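 Synchronous late-trophozoite cultures (1% parasitemia, 2% hematocrit) with test compound in 0.5% DMSO, 48 h at 37 °C. Aliquots stained with hydroethidine (1:200 dilution of 10 mg/mL stock in PBS), 20 min at 37 °C; 50,000 cells counted by flow cytometry. Untreated parasites and uninfected RBCs are the controls; % inhibition computed.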

PfNMT = target: T1, PfNMT (Plasmodium falciparum, UniProt Q9U419); assay: NMT enzyme inhibition assay; assay type: biochemical, P. falciparum; details: for lower inhibition vs. 4: shorter or longer spacers than the methylene ester; for lower inhibition vs. 4 / activity drop vs. 4: compared with compound 4
T1 sequence (Q9U419 1-410): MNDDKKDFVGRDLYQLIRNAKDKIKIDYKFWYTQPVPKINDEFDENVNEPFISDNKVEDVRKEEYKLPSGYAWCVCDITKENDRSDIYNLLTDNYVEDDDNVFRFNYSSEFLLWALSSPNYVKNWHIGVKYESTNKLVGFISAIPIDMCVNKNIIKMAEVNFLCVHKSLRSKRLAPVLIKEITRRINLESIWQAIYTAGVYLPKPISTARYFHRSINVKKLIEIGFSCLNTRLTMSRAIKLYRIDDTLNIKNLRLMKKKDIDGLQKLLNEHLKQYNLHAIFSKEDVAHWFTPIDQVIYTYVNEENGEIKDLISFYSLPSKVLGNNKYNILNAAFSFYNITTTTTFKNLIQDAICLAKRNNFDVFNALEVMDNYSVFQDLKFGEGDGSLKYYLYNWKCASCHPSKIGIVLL
Method in brief: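 Stopped with streptavidin PVT beads in pH 4 stop solution; scintillation counted. No-inhibitor wells set 100%, no-enzyme wells 0%. Test compound 500 μM to 2 nM, in duplicate. IC50 by nonlinear regression, averaged from two independent curves.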

HsNMT1 = target: T2, HsNMT1 (Homo sapiens, UniProt P30419); assay: NMT enzyme inhibition assay; assay type: biochemical
T2 sequence (P30419 109-496 limits assumed): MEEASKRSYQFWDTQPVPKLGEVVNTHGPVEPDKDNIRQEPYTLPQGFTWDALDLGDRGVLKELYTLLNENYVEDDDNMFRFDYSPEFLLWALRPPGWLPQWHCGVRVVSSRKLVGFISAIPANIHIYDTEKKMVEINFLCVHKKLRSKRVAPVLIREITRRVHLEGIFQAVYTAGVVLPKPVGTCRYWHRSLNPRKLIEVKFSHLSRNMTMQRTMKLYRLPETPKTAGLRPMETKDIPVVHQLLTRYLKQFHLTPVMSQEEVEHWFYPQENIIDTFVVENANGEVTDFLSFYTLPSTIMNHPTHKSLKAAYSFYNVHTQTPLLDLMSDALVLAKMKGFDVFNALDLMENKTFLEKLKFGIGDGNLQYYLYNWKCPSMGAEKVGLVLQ

HsNMT1 Y296A = target: T3, HsNMT1 Y296A (Homo sapiens, UniProt P30419, Y296A); assay: NMT enzyme inhibition assay; assay type: biochemical; details: HsNMT1 Y296A vs wild type
T3 sequence (P30419 109-496 Y296A limits assumed): T2 sequence (P30419 109-496 limits assumed) with Y188A

## Cc1c(C(=O)OCc2ccccc2)oc2cccc(OC3CCNCC3)c12 [Compound 4]
P. falciparum, 3D7 line
  anti-plasmodial effect in vitro (in words): highest anti-parasitic activity

## O=S(=O)(Cc1ccccc1)c1cc2c(OC3CCNCC3)cccc2o1 [Compound 24, 4-{[2-(Phenylmethane)sulfonyl-1-benzofuran-4-yl]oxy}piperidine]
PfNMT
  PfNMT inhibition (in words): dramatic loss of activity

## Cc1c(C(=O)NC(C)C)oc2cccc(OC3CCNCC3)c12 [Compound 9, N-isopropyl-3-methyl-4-(piperidin-4-yloxy)benzofuran-2-carboxamide]
PfNMT
  IC50: > 200 µM

## Cc1c(C(=O)OCCCc2ccccc2)oc2cccc(OC3CCNCC3)c12 [Compound 8]
PfNMT
  lower inhibition vs. 4: 10- to 100 fold

## Cc1c(COCc2ccccc2)oc2cccc(OC3CCNCC3)c12 [Compound 21, 4-({2-[(Benzyloxy)methyl]-3-methyl-1-benzofuran-4-yl}oxy)-piperidine]
PfNMT; PfNMT inhibition
  activity drop vs. 4: 40 fold

## CCOC(=O)c1oc2cccc(OC3CCNCC3)c2c1C [Compound 2, Ethyl 3-methyl-4-(piperidin-4-yloxy) benzofuran-2-carboxylate]
PfNMT; PfNMT inhibition, compared with compound 1
  activity improvement over 1: 3 fold
HsNMT1
  selectivity over human NMT1 (in words): good human selectivity

## CCOC(=O)c1oc2cccc(OCCCNCc3cccnc3)c2c1C [Compound 1, reference compound]
PfNMT
  PfNMT inhibition (in words): moderate inhibition
HsNMT1
  selectivity over human NMT1 (in words): promising selectivity

## Cc1c(C(=O)CCc2ccccc2)oc2cccc(OC3CCNCC3)c12 [Compound 22]
PfNMT; PfNMT inhibition
  activity drop vs. 4: 40 fold

## COc1cccc(COC(=O)c2oc3cccc(OC4CCNCC4)c3c2C)c1 [Compound 26]
PfNMT
  PfNMT inhibition (in words): comparable potency to the parent compound 4
HsNMT1 Y296A
  increase in affinity on mutation of the human NMT: four- to five-fold
HsNMT1
  HsNMT1 inhibition (in words): weak inhibition

## Cc1c(C(=O)OCCc2ccccc2)oc2cccc(OC3CCNCC3)c12 [Compound 7]
PfNMT
  lower inhibition vs. 4: 10- to 100 fold

## Cc1c(C(=O)/C=C/c2ccccc2)oc2cccc(OC3CCNCC3)c12 [Compound 23, (2E)-1-[3-Methyl-4-(piperidin-4-yloxy)-1-benzofuran-2-yl]-3-phenylprop-2-en-1-one]
PfNMT; PfNMT inhibition, compared with compound 22
  improvement in affinity vs. 22: 3 fold

## Cc1c(CCc2ccccc2)oc2cccc(OC3CCNCC3)c12 [Compound 18, 4-{[3-Methyl-2-(2-phenylethyl)-1-benzofuran-4-yl]oxy}piperidine]
PfNMT
  PfNMT inhibition (in words): does not confer inhibitory activity

## Cc1c(C(=O)Oc2ccccc2)oc2cccc(OC3CCNCC3)c12 [Compound 3, Phenyl 3-methyl-4-(piperidin-4-yloxy)-1-benzofuran-2-carboxylate]
PfNMT
  lower inhibition vs. 4: 10- to 100 fold

## Cc1c(-c2nc(Cc3ccccc3)no2)oc2cccc(OC3CCNCC3)c12 [Compound 25]
PfNMT
  PfNMT inhibition (in words): promising potency

## Cc1c(C(=O)NC2CCCCC2)oc2cccc(OC3CCNCC3)c12 [Compound 10]
PfNMT
  IC50: > 100 µM
